According to publication PMC5376495 (ACS combinatorial science, 2017):
Where a SMILES comes first, the peptide text is derived from it. [ ]: non-standard residue; d: D form. The star is where a group is joined. Benzoyl(4-tBu) = CC(C)(C)c1ccc(C(=O)*)cc1; Lys(Et2) = CCN(CC)CCCC[C@H](N)C(=O)O

Assays:
EED = EED (Homo sapiens, UniProt O75530); details: cited from earlier work
[1] = tested on: PRC2 complexes containing EED mutations (F97A, W364A, Y365A); assay: PRC2 methyltransferase assay with EED aromatic cage mutants; type: biochemical
Summary of the method: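 EZH2:EED:SUZ12 complexes carrying EED cage mutations made by site-directed mutagenesis, co-expressed in baculovirus-infected Sf9 cells, and FLAG-affinity purified like wild type. Reaction ran 1 h at 23 °C in 20 mM Tris-HCl pH 8, 5 mM DTT, 0.01% Triton X-100 with 1 µM 3H-SAM, 1 µM biotinylated H3(21–44), and 20 nM complex. Stopped by adding 7.5 M guanidine-HCl. Scintillation proximity read-out on streptavidin Flash-plates after 2 h. Normalised to no-compound (100%) and no-enzyme (0%) CPM.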

Sequence of EED (O75530 whole entry): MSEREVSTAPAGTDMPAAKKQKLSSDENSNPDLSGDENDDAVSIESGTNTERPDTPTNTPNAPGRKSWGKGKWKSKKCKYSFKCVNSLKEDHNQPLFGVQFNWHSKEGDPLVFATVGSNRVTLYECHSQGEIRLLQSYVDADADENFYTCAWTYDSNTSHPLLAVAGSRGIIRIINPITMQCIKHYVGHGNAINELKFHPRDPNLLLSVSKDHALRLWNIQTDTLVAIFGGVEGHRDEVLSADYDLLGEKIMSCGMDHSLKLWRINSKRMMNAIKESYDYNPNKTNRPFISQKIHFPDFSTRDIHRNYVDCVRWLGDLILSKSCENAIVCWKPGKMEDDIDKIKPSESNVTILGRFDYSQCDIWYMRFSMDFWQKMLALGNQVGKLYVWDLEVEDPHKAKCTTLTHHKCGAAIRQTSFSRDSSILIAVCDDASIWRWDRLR

inhibition of basal catalytic activity of PRC2 with EED mutants [1]	SMILES	affinity for EED in solution-based assays (EED)
–	CCN(CC)CCCC[C@H](NC(=O)[C@H](CC(C)C)NC(=O)[C@H](C)NC(=O)[C@H](Cc1ccccc1)NC(=O)c1ccc(C(C)(C)C)cc1)C(=O)N[C@@H](CO)C(=O)OC [UNC3866] ({Benzoyl(4-tBu)}-FAL[Lys(Et2)]S-OMe)	lack of affinity
completely abrogates the activity	CCCc1cc(C)[nH]c(=O)c1CNC(=O)c1cc(-c2ccc(N3CCN(C(C)C)CC3)nc2)cc2c1cnn2C(C)C [UNC1999]	–
